Assays:
[1] = Observed dissociation constant of interaction with plasma antithrombin at 25 degree Celsius in 20 mM sodium phosphate buffer at a pH 6.0; format: ADME, cell-free
Method in brief: (§1)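 Human plasma antithrombin (1 µM) with TNS (5 µM) was titrated with the sulfated flavanoid. Buffer was 20 mM sodium phosphate, 0.1 mM EDTA, 0.1% PEG 8000, at pH 6.0 (I 0.025) or 7.4 (I 0.035). Fluorescence decrease was read at 432 nm (excitation 330 nm). KD came from fitting to a quadratic equilibrium binding equation.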

[2] = Second order rate constant for antithrombin inhibition of factor Xa in the presence of activator determined
[3] = Non ionic interaction with plasma antithrombin at 25 degree Celsius in 20 mM sodium phosphate buffer at a pH 6.0; format: ADME, cell-free
[4] = Non ionic interaction with plasma antithrombin at 25 degree Celsius in 20 mM sodium phosphate buffer at a pH 7.4; format: ADME, cell-free
[5] = target: Coagulation factor X (Homo sapiens) (UniProt P00742); assay: Second order rate constant for antithrombin inhibition of factor Xa in the presence of activator determined
Sequence of Coagulation factor X (Homo sapiens) (P00742 41-179 limits assumed): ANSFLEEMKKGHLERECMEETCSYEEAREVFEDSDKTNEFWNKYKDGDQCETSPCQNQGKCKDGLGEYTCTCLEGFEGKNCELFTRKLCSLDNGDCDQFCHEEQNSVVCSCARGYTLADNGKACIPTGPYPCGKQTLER
Sequence of Coagulation factor X (Homo sapiens) (P00742 235-488 limits assumed): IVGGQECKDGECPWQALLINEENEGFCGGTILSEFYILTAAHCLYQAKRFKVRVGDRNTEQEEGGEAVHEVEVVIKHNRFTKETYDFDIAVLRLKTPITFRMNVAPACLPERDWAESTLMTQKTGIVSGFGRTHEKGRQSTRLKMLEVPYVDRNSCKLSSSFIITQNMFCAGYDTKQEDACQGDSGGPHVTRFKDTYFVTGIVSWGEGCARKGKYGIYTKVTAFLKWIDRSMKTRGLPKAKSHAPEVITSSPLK

[6] = Observed dissociation constant of interaction with plasma antithrombin at 25 degree Celsius in 20 mM sodium phosphate buffer at a pH 7.4; format: ADME, cell-free; method in brief: as §1
[7] = Effect (0 uM) on second-order rate constant that accelerated inhibition of factor Xa by antithrombin-CS (50 uM)complex
[8] = Dissociation constant of CS-Antithrombin interaction at 25 degree Celsius 20 mM sodium phosphate buffer at pH 6.0 at 20 uM; format: functional
Method in brief: (§2)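 Competitive titration of CS into plasma antithrombin–TNS complex with tetrasaccharide EFGH″ held at a fixed level, much above antithrombin. Competitor levels spanned 0.67–6.7 × its own antithrombin KD. Run at 25 °C in 20 mM sodium phosphate, 0.1 mM EDTA, 0.1% PEG 8000, pH 6.0, I 0.025. Read-out was the decrease in TNS fluorescence with rising CS. Antithrombin was freshly diluted from pH 7.4 stock.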

[9] = Dissociation constant of CS-Antithrombin interaction at 25 degree Celsius 20 mM sodium phosphate buffer at pH 6.0 at 10 uM; format: functional; method in brief: as §2
[10] = Dissociation constant of CS-Antithrombin interaction at 25 degree Celsius 20 mM sodium phosphate buffer at pH 6.0 at 4.5 uM; format: functional; method in brief: as §2
[11] = Dissociation constant of CS-Antithrombin interaction at 25 degree Celsius 20 mM sodium phosphate buffer at pH 6.0 at 30 uM; format: functional; method in brief: as §2
[12] = Dissociation constant of CS-Antithrombin interaction at 25 degree Celsius 20 mM sodium phosphate buffer at pH 6.0 at 0 uM; format: functional
[13] = Effect (1 uM) on observed rate constant that accelerated inhibition of factor Xa by antithrombin-CS (0 uM) complex
[14] = Effect (2 uM)on second-order rate constant that accelerated inhibition of factor Xa by antithrombin-CS (0 uM) complex
[15] = Effect (1 uM) on second-order rate constant that accelerated inhibition of factor Xa by antithrombin-CS (50 uM)complex
[16] = Dissociation constant of CS-Antithrombin interaction at 25 degree Celsius 20 mM sodium phosphate buffer at pH 6.0 at 3.0 uM; format: functional; method in brief: as §2
[17] = Effect (2 uM)on second-order rate constant that accelerated inhibition of factor Xa by antithrombin-CS (50 uM)complex
[18] = Effect (4 uM) on second-order rate constant that accelerated inhibition of factor Xa by antithrombin-CS (50 uM)complex
[19] = Effect (4 uM) on second-order rate constant that accelerated inhibition of factor Xa by antithrombin-CS (0 uM) complex

**Q.** What does the source list for `O=S(=O)(O)Oc1cc2c(c(OS(=O)(=O)O)c1)C[C@@H](OS(=O)(=O)O)[C@H](c1ccc(OS(=O)(=O)O)c(OS(=O)(=O)O)c1)O2` (racemic)?
**A.** Kd [1]: 26.1 µM; kACT [2]: 2770 M⁻¹ s⁻¹; KD non ionic [3]: 470 µM

**Q.** With `O=S(=O)(O)Oc1cc2c(c(OS(=O)(=O)O)c1)C[C@@H](OS(=O)(=O)O)[C@@H](c1ccc(OS(=O)(=O)O)c(OS(=O)(=O)O)c1)O2` as the compound, how does the Kd [4] read?
**A.** 1100 µM

**Q.** And the K ACT [5]?
**A.** 3380 M⁻¹ s⁻¹

**Q.** What about the Kd [1] of the same compound?
**A.** 10.7 µM

**Q.** What about the Kd [6] of the same compound?
**A.** 32.3 µM

**Q.** And the Kd [3]?
**A.** 380 µM

**Q.** With `CO[C@H]1O[C@H](COS(=O)(=O)O)[C@@H](O[C@H]2O[C@@H](C(=O)O)[C@@H](O[C@H]3O[C@H](COS(=O)(=O)O)[C@@H](O[C@H]4O[C@H](C(=O)O)C[C@H](O)[C@H]4O)[C@H](OS(=O)(=O)O)[C@H]3NS(=O)(=O)O)[C@H](O)[C@H]2OS(=O)(=O)O)[C@H](OS(=O)(=O)O)[C@H]1OS(=O)(=O)O` as the compound, how does the second-order rate constant [7] read?
**A.** 2000 M⁻¹ s⁻¹

**Q.** And the KCS, APP [8]?
**A.** 3.2 µM

**Q.** And the KCS, APP [9]?
**A.** 3.1 µM

**Q.** What about the KCS, APP [10] of the same compound?
**A.** 3.5 µM

**Q.** And the KCS, APP [11]?
**A.** 2.1 µM

**Q.** And the KCS, APP [12]?
**A.** 3.5 µM

**Q.** And the second-order rate constant [13]?
**A.** 2400 M⁻¹ s⁻¹

**Q.** What about the second-order rate constant [14] of the same compound?
**A.** 3200 M⁻¹ s⁻¹

**Q.** And the second-order rate constant [15]?
**A.** 4300 M⁻¹ s⁻¹

**Q.** And the KCS, APP [16]?
**A.** 4.8 µM

**Q.** And the second-order rate constant [17]?
**A.** 4700 M⁻¹ s⁻¹

**Q.** And the second-order rate constant [18]?
**A.** 7400 M⁻¹ s⁻¹

**Q.** And the second-order rate constant [19]?
**A.** 6400 M⁻¹ s⁻¹

**Q.** For `O=S(=O)(O)Oc1cc2c(c(OS(=O)(=O)O)c1)C[C@H](OS(=O)(=O)O)[C@@H](c1ccc(OS(=O)(=O)O)c(OS(=O)(=O)O)c1)O2`, which Kd [4] is on record?
**A.** 2200 µM

**Q.** And the K ACT [5]?
**A.** 6750 M⁻¹ s⁻¹

**Q.** What about the Kd [1] of the same compound?
**A.** 3.5 µM

**Q.** And the Kd [6]?
**A.** 17.9 µM

**Q.** What about the Kd [3] of the same compound?
**A.** 1000 µM

Reference: ChEMBL document CHEMBL1135824, “Interaction of designed sulfated flavanoids with antithrombin: lessons on the design of organic activators” (J Med Chem, 2002)
